These results are taken from ChEMBL document CHEMBL4837188, “Identification of Novel Tricyclic Benzo[1,3]oxazinyloxazolidinones as Potent Antibacterial Agents with Excellent Pharmacokinetic Profiles against Drug-Resistant Pathogens” (J Med Chem, 2021).

Series [1] concerns Mycobacterium tuberculosis. In words: Antitubercular activity against Mycobacterium tuberculosis H37Rv assessed as inhibition of bacterial growth incubated for 7 days by MABA. The note with it: 168 h, time 7 day. It counts as functional. A digest of the protocol: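 Microplate alamar blue assay. H37Rv or clinical isolates were grown to late log phase in 7H9 broth with glycerol, Tween 80 and ADC, then 2 × 10⁵ CFU added to two-fold dilutions. Final range 32–0.5 μg/mL, lowered to 2–0.016 μg/mL for active compounds. 37 °C, 7 days, then alamar blue 16 h. Fluorescence 530/590 nm. MIC is the lowest concentration giving ≥90% reduction; INH and RFP were controls.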
A general note: The colour change of resazurin is a common sign of viable cells or microbes.

Another series relates to Escherichia coli. In words: Antibacterial activity against Escherichia coli 25922 assessed as inhibition of bacterial growth incubated for 18 hrs by broth microdilution method. It is filed as functional. The note with it: ATCC 25922. In a few lines: (§1)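 Broth microdilution in 96-well plates. Media: cation-adjusted Mueller−Hinton broth for S. aureus, brain heart infusion for VRE, Mueller−Hinton broth for the other strains. Incubated at 37 °C for 18 h, then A600 read. Percent growth inhibition calculated against 1% DMSO vehicle.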
In general terms: Dilution methods test growth across graded concentrations, often in twofold steps.

For the next series, the system named is Bacillus subtilis. In words: Antibacterial activity against Bacillus subtilis 168 assessed as inhibition of bacterial growth incubated for 18 hrs by broth microdilution method. It is filed as functional. In a few lines: as §1
Series [2] deals with Staphylococcus aureus. In words: Antibacterial activity against Staphylococcus aureus ATCC 29213 assessed as inhibition of bacterial growth incubated for 18 hrs by broth microdilution method. It is filed as functional. A digest of the protocol:
as §1

A further series deals with Staphylococcus capitis. In words: Antibacterial activity against linezolid resistant Staphylococcus capitis assessed as bacterial growth inhibition after 18 hrs by broth microdilution method. It counts as functional.
Series [3] relates to Enterococcus faecium. Description: Antibacterial activity against linezolid resistant Enterococcus faecium 13549 assessed as bacterial growth inhibition after 18 hrs by broth microdilution method. It is filed as functional.
Series [4] relates to Staphylococcus aureus. In words: Antibacterial activity against methicillin resistant Staphylococcus aureus assessed as bacterial growth inhibition after 18 hrs by broth microdilution method. It is filed as functional.
The test system of series [5] is Enterococcus faecium. In words: Antibacterial activity against Enterococcus faecium ATCC 49624 assessed as bacterial growth inhibition after 18 hrs by broth microdilution method. It is filed as functional. In a few lines:
as §1

For series [6], the system named is Staphylococcus epidermidis. In words: Antibacterial activity against methicillin resistant Staphylococcus epidermidis assessed as bacterial growth inhibition after 18 hrs by broth microdilution method. It counts as functional.
The subject of the next series is Enterococcus. In words: Antibacterial activity against vancomycin resistant Enterococcus assessed as bacterial growth inhibition after 18 hrs by broth microdilution method. It is filed as functional.
In series [7] the test system is Enterococcus faecalis. In words: Antibacterial activity against linezolid resistant Enterococcus faecalis assessed as bacterial growth inhibition after 18 hrs by broth microdilution method. It is filed as functional.
Series [8] concerns Staphylococcus aureus. In words: Antibacterial activity against vancomycin intermediate Staphylococcus aureus assessed as bacterial growth inhibition after 18 hrs by broth microdilution method. It counts as functional.
The test system of series [9] is Enterococcus faecalis. Description: Antibacterial activity against Enterococcus faecalis ATCC 29212 assessed as bacterial growth inhibition after 18 hrs by broth microdilution method. It counts as functional. In a few lines: as §1
The nature of series [10]: Metabolic stability in pooled human liver microsomes incubated for 30 mins by LC-MS analysis. It is filed as ADME, Microsome. The note with it: read-out: Stabilty. In a few lines:
(§2)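 Microsomes from male CD-1 mouse or pooled human, 1 mg/mL protein in 0.05 M phosphate buffer pH 7.4. Compound at final 0.1 μM with DMSO cosolvent. Incubated at 37 °C with 1 mM NADPH, or with buffer in place of NADPH. Sampled at 0 and 30 min and quenched with acetonitrile. LC−MS measurement; substrate remaining at 30 min normalized to time zero.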

Series [11] is described as follows: Metabolic stability in CD-1 mouse liver microsomes incubated for 30 mins by LC-MS analysis. It counts as ADME, Microsome. In a few lines:
as §2
(Liver microsomes are vesicles of endoplasmic reticulum, rich in cytochrome P450 enzymes.)

Series [12] is described as follows: Metabolic stability in pooled human liver microsomes assessed as substrate remaining in presence of NADPH incubated for 30 mins by LC-MS analysis. It is filed as ADME, Microsome. The note with it: read-out: Stabilty. In a few lines:
as §2

Series [13] can be described thus: Metabolic stability in CD-1 mouse liver microsomes assessed as substrate remaining in presence of NADPH incubated for 30 mins by LC-MS analysis. It is filed as ADME, Microsome. The note with it: read-out: Stabilty. In a few lines:
as §2

[14] abbreviates: Mycobacterium tuberculosis, H37Rv, read-out: MIC.

≈ marks a conversion by molar mass, not a printed value.

With `N#Cc1ccc(-c2cc3c(cc2F)O[C@H]2[C@H](CN)OC(=O)N2C3)cn1`, the MIC in series [1] (setting [14]) was 0.26 µg/mL (≈ 0.764 µM).
Regarding `N#Cc1ccc(-c2ccc3c(c2)CN2C(=O)O[C@@H](CN)[C@@H]2O3)cn1`, the MIC with Escherichia coli was more than 64 µg/mL; in the series with Bacillus subtilis, more than 64 µg/mL; in [1] (setting [14]), 2.94 µg/mL (≈ 9.12 µM); with Staphylococcus aureus [2], more than 64 µg/mL.
As to `CC(=O)NC[C@@H]1OC(=O)N2Cc3cc(-c4ccc(-c5nnn(C)n5)nc4)c(F)cc3O[C@@H]12`, the MIC was more than 64 µg/mL with Escherichia coli; 2 µg/mL (≈ 4.55 µM) in the series with Staphylococcus capitis; 2 µg/mL (≈ 4.55 µM) in the series on Enterococcus faecium [3]; 0.5 µg/mL (≈ 1.14 µM) in the series with Staphylococcus aureus [4]; 1 µg/mL (≈ 2.28 µM) in the series with Enterococcus faecium [5]; 1 µg/mL (≈ 2.28 µM) in series [6]. In addition, the MIC with Enterococcus was 0.25 µg/mL (≈ 0.569 µM); in the series on Enterococcus faecalis [7] it was 1 µg/mL (≈ 2.28 µM); in the series on Staphylococcus aureus [8], 0.5 µg/mL (≈ 1.14 µM); in the series with Bacillus subtilis, 0.125 µg/mL (≈ 0.284 µM); with Enterococcus faecalis [9], 0.5 µg/mL (≈ 1.14 µM); in series [1] (setting [14]), 0.54 µg/mL (≈ 1.23 µM). In addition, in the series with Staphylococcus aureus [2], the MIC was 0.125 µg/mL (≈ 0.284 µM).
For `NC[C@@H]1OC(=O)N2Cc3cc(N4CCOCC4)c(F)cc3O[C@@H]12`, the MIC in the series on Escherichia coli was more than 64 µg/mL; in the series with Bacillus subtilis, more than 64 µg/mL; in series [1] (setting [14]), more than 32 µg/mL; in the series on Staphylococcus aureus [2], more than 64 µg/mL.
As to `NC[C@@H]1OC(=O)N2Cc3cc(N4CCOCC4)ccc3O[C@@H]12`, the MIC in [1] (setting [14]) was more than 32 µg/mL.
In the case of `CC(=O)NC[C@@H]1OC(=O)N2Cc3cc(-c4ccc(C#N)nc4)ccc3O[C@@H]12`, the MIC is more than 64 µg/mL in the series with Escherichia coli, 1 µg/mL (≈ 2.74 µM) in the series with Bacillus subtilis, 12.2 µg/mL (≈ 33.6 µM) in series [1] (setting [14]) and 0.5 µg/mL (≈ 1.37 µM) in the series on Staphylococcus aureus [2].
Consider `CC(=O)NC[C@H]1OC(=O)N2Cc3cc(-c4ccc(C#N)nc4)c(F)cc3O[C@H]12`, for which the minimal inhibitory concentration (MIC) in series [1] (setting [14]) was more than 32 µg/mL; in the series with Staphylococcus aureus [2], more than 64 µg/mL.
On to `Cn1nnc(-c2ccc(-c3cc4c(cc3F)O[C@H]3[C@H](CN)OC(=O)N3C4)cn2)n1`, for which the MIC in the series on Escherichia coli was more than 64 µg/mL; in the series with Bacillus subtilis it was more than 64 µg/mL; in series [1] (setting [14]) it was 0.47 µg/mL (≈ 1.18 µM); with Staphylococcus aureus [2], 32 µg/mL (≈ 80.5 µM).
Regarding `CC(=O)NC[C@@H]1OC(=O)N2Cc3cc(N4CCOCC4)c(F)cc3O[C@@H]12`, the MIC with Escherichia coli is more than 64 µg/mL; in the series with Bacillus subtilis it was 8 µg/mL (≈ 21.9 µM); in [1] (setting [14]) it was 31.7 µg/mL (≈ 86.8 µM); with Staphylococcus aureus [2], 2 µg/mL (≈ 5.47 µM).
Take `CC(=O)NC[C@@H]1OC(=O)N2c3cc(F)c(Br)cc3OC[C@@H]12`: the remaining at 0.5 h is 110% in series [10], 71.4% in [12] and 73.4% in series [13]. The same compound gave a Stabilty in [11] (mouse, microsomes, 0.5 h) of 125%.
Regarding `CC(=O)NC[C@@H]1OC(=O)N2Cc3cc(Br)c(F)cc3O[C@@H]12`, the remaining at 0.5 h in series [10] amounted to 93.8%; in series [11] (CD-1, mouse, liver microsomes, read-out: Stabilty), 102%; in series [12], 111%; in series [13], 105%.
Turning to `CC(=O)NC[C@@H]1OC(=O)N2Cc3cc(N4CCOCC4)ccc3O[C@@H]12`, in [1] (setting [14]), the MIC was more than 32 µg/mL.
Regarding `CC(=O)NC[C@@H]1OC(=O)N2Cc3cc(F)c(-c4ccc(C#N)nc4)cc3O[C@@H]12` (racemic), the MIC with Escherichia coli was more than 64 µg/mL; with Bacillus subtilis, more than 64 µg/mL; in [1] (setting [14]), more than 32 µg/mL; in the series with Staphylococcus aureus [2], more than 64 µg/mL.
As to `CC(=O)NC[C@@H]1OC(=O)N2Cc3cc(F)c(N4CCOCC4)cc3O[C@@H]12` (racemic), the MIC in [1] (setting [14]) is more than 32 µg/mL.
Still for that read-out and setting: next, `NC[C@@H]1OC(=O)N2Cc3cc(F)c(N4CCOCC4)cc3O[C@@H]12` (racemic): more than 32 µg/mL.
Turning to `N#Cc1ccc(-c2cc3c(cc2F)CN2C(=O)O[C@@H](CN)[C@@H]2O3)cn1` (racemic), the MIC in the series on Escherichia coli was more than 64 µg/mL; in the series on Bacillus subtilis, more than 64 µg/mL; in series [1] (setting [14]), more than 32 µg/mL; in the series with Staphylococcus aureus [2] it was more than 64 µg/mL.
Turning to `CC(=O)NCC1OC(=O)N2Cc3cc(-c4ccc(C#N)nc4)c(F)cc3OC12` (racemic; cis), the minimum inhibitory concentration (MIC) in [1] was found to be 15.51 µg/mL (≈ 40.6 µM).
The same measure, in the same setting: to `CC(=O)NCC1OC(=O)N2Cc3cc(-c4ccc(C#N)nc4)c(F)cc3OC12` (racemic; trans) belongs 1.58 µg/mL (≈ 4.13 µM).
Consider `CC1(C)S[C@@H]2[C@H](NC(=O)[C@H](N)c3ccccc3)C(=O)N2[C@H]1C(=O)O` [AMPICILLIN], for which the MIC in the series with Staphylococcus aureus [4] is more than 32 µg/mL; in series [6] it was more than 32 µg/mL; in the series on Bacillus subtilis, 0.25 µg/mL (≈ 0.715 µM); in the series with Staphylococcus aureus [2], 0.25 µg/mL (≈ 0.715 µM).
Take `CC(=O)NC[C@H]1CN(c2ccc(N3CCOCC3)c(F)c2)C(=O)O1` [LINEZOLID]: the MIC in the series on Escherichia coli was more than 64 µg/mL; with Staphylococcus capitis, not below 16 µg/mL; in the series on Enterococcus faecium [3] it was 8 µg/mL (≈ 23.7 µM); in the series on Enterococcus faecium [5], 2 µg/mL (≈ 5.93 µM); with Bacillus subtilis, 0.25 µg/mL (≈ 0.741 µM); in [1] (setting [14]) it was 0.88 µg/mL (≈ 2.61 µM). The MIC in the series on Staphylococcus aureus [2] worked out at 0.125 µg/mL (≈ 0.371 µM).
As for `CN[C@H](CC(C)C)C(=O)N[C@H]1C(=O)N[C@@H](CC(N)=O)C(=O)N[C@H]2C(=O)N[C@H]3C(=O)N[C@H](C(=O)N[C@H](C(=O)O)c4cc(O)cc(O)c4-c4cc3ccc4O)[C@H](O)c3ccc(c(Cl)c3)Oc3cc2cc(c3O[C@@H]2O[C@H](CO)[C@@H](O)[C@H](O)[C@H]2O[C@H]2C[C@](C)(N)[C@H](O)[C@H](C)O2)Oc2ccc(cc2Cl)[C@H]1O` [VANCOMYCIN], the MIC with Escherichia coli was 64 µg/mL (≈ 44.2 µM); in series [6] it was less than 2 µg/mL; with Enterococcus, more than 32 µg/mL; in the series with Staphylococcus aureus [8], more than 32 µg/mL; in the series with Bacillus subtilis, 0.25 µg/mL (≈ 0.173 µM).

What is called MIC is the lowest concentration found to suppress growth.
